Experimental data gathered from unrelated publications.
Lines come from different studies, so protocols differ.
Read-out: metabolic stability
Host: human
Sample: liver microsomes

CS(=O)(=O)c1ccc(-c2cnc(N)c(-c3ccc(C(F)(F)F)nc3)c2)cc1 — compound remaining (1 µM, 30 min): 92%
O=C(Nc1ccc(S(=O)(=O)N2CCC(Cl)CC2)cc1)c1ccc([N+](=O)[O-])o1 — compound remaining (1 µM, 1 h, pH 7.4): 0.49%
Cc1cn(-c2ccc(-c3csc(Nc4c5c(nn4C)CCCC5)n3)cc2)cn1 — compound remaining (1 µM, 30 min): 55%
Nc1nc(-c2ccc(NC(=O)Nc3cccc(-c4c[nH]c(N)n4)c3F)cc2F)c[nH]1 — compound remaining (5 µM, 1 h, pH 7.4): > 80%
O=C(CCCO)N1N=C(c2c(-c3ccc(Cl)cc3)c3ccccc3[nH]c2=O)CC1c1ccc(Cl)cc1 (centres unmarked) — compound remaining (1 µM, 20 min, pH 7.4): 31%
Nc1nc(-c2cccc(NC(=O)Nc3cccc(-c4c[nH]c(N)n4)c3)c2)c[nH]1 — compound remaining (5 µM, 1 h, pH 7.4): > 80%
CC(C)NCC(O)COc1cccc2ccccc12 (centres unmarked) — compound remaining (1 µM, 30 min): 63%
CC[C@H](NC(=O)[C@H](CS(=O)(=O)CC1CC1)N[C@@H](c1ccc(F)cc1)C(F)(F)F)C(=O)C(=O)NC1CC1 — compound remaining (1 h): 93%
